For assay [1], the system named is Rattus norvegicus. Nature of the assay: Ability to inhibit norepinephrine uptake in rat atria was determined at 486 umol/kg. In kind it is functional. The procedure, abridged:
(§1)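 Male Sprague-Dawley rats (120 ± 10 g) got the dose in 0.9% saline with 0.1% ascorbic acid, 0.2 mL i.v. via the left femoral vein under light halothane. Controls got vehicle. At 24 h, atria were cut into four 10-15 mg pieces and incubated 30 min at 37 °C under 95% O2/5% CO2 in Krebs-Ringer bicarbonate (pH 7.35) with 10^-7 M [3H]NE. A 10 min washout followed, then HClO4 extracts were counted. Inhibition = control minus treated, 12 determinations from 3 rats, mean ± SD.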

Assay [2] concerns Rattus norvegicus. Nature of the assay: Ability to inhibit norepinephrine uptake in rat atria was determined at 24 uM/kg. Format: functional. The procedure, abridged: as §1
For assay [3], the system named is Rattus norvegicus. Nature of the assay: Ability to inhibit norepinephrine uptake in rat atria was determined at 243 umol/kg. Format: functional. The procedure, abridged: as §1
Assay [4] has as its system Rattus norvegicus. In words: Ability to inhibit norepinephrine uptake in rat atria was determined at 49 uM/kg. In kind it is functional. An outline of the steps: as §1
Assay [5] has as its system Rattus norvegicus. Nature of the assay: Ability to inhibit norepinephrine uptake in rat atria was determined at 73 uM/kg. In kind it is functional. The procedure, abridged: as §1
Assay [6] has as its system Rattus norvegicus. In words: Ability to inhibit norepinephrine uptake in rat atria was determined at 97 umol/kg. Format: functional. The procedure, abridged: as §1
Assay [7] relates to Rattus norvegicus. Nature of the assay: Ability to inhibit norepinephrine uptake in rat atria was determined at 122 umol/kg. Format: functional. The procedure, abridged:
as §1

Assay [8] deals with Rattus norvegicus. Nature of the assay: Ability to inhibit norepinephrine uptake in rat atria was determined at 365 umol/kg. In kind it is functional. An outline of the steps: as §1
In assay [9] the test system is Rattus norvegicus. Nature of the assay: Ability to inhibit norepinephrine uptake in rat atria was determined at 486uM/kg; b denotes 'Rats expired with in 30 min after injection'. Format: functional, organism-based. An outline of the steps: as §1
Assay [10] has as its system Rattus norvegicus. Nature of the assay: Ability to inhibit norepinephrine uptake in rat atria was determined at 730uM/kg; b denotes 'Rats expired with in 30 min after injection'. In kind it is functional, organism-based. The procedure, abridged: as §1
Assay [11] relates to Rattus norvegicus. In words: Ability to inhibit norepinephrine uptake in rat atria was determined at 365uM/kg; b denotes 'Rats expired with in 30 min after injection'. In kind it is functional, organism-based. An outline of the steps:
as §1

Assay [12] relates to Rattus norvegicus. In words: Ability to inhibit norepinephrine uptake in rat atria was determined at 243uM/kg; b denotes 'Rats expired with in 30 min after injection'. In kind it is functional, organism-based. An outline of the steps:
as §1

Assay [13] deals with Rattus norvegicus. Nature of the assay: Ability to inhibit norepinephrine uptake in rat atria was determined at122uM/kg; b denotes 'Rats expired with in 30 min after injection'. Format: functional, organism-based. An outline of the steps: as §1

Molecules are shown by their SMILES.

A word on the inhibition in vivo: it is the change of the read-out against control, counted positive when it falls. What is called Inhibition is how much of the control response was suppressed. Low values mean little suppression, high ones strong suppression. In the assay with Rattus norvegicus [1], `NCCc1cc(O)c(O)cc1O` [OXIDOPAMINE] displayed an inhibition in vivo at 486 µmol/kg of 87%. Further, the Inhibition with Rattus norvegicus [2] is 45%; with Rattus norvegicus [4] it was 68%; in the assay with Rattus norvegicus [5], 74%. This molecule also gave an inhibition in vivo at 243 µmol/kg with Rattus norvegicus [3] of 85%. The molecule further had an inhibition in vivo at 97 µmol/kg with Rattus norvegicus [6] of 79%. In addition, the inhibition in vivo at 122 µmol/kg in the assay on Rattus norvegicus [7] amounted to 79%.
Molecule `NCCc1cc(O)ccc1O` registered an inhibition in vivo at 486 µmol/kg in the assay on Rattus norvegicus [1] of 0%.
In turn, `Cc1cc(O)c(CCN)cc1O` showed an inhibition in vivo at 365 µmol/kg in the assay with Rattus norvegicus [8] of 24%. Further, the inhibition result in the assay on Rattus norvegicus [9] and with Rattus norvegicus [10] was “Rats expired within 30min after injection” each time. This molecule also returned an inhibition in vivo at 243 µmol/kg with Rattus norvegicus [3] of 27%. This molecule also yielded an Inhibition with Rattus norvegicus [5] of 16%. Further, the inhibition in vivo at 122 µmol/kg in the assay with Rattus norvegicus [7] was 19%.
On to `COc1cc(O)c(CCN)cc1O`, for which the inhibition in vivo at 365 µmol/kg in the assay on Rattus norvegicus [8] turned out to be 26%. Further, the inhibition entry in the assay on Rattus norvegicus [9] and in the assay on Rattus norvegicus [10] was “Rats expired within 30min after injection” in each case.
`NCCc1cc(O)c(N)cc1O`: the inhibition entry in the assay on Rattus norvegicus [11], in the assay on Rattus norvegicus [9], in the assay with Rattus norvegicus [12], with Rattus norvegicus [13] and in the assay on Rattus norvegicus [10] was “Rats expired within 30min after injection” throughout. For the same molecule, the Inhibition with Rattus norvegicus [2] is 20%; with Rattus norvegicus [4], 60%; with Rattus norvegicus [5], 80%. Besides, the inhibition in vivo at 97 µmol/kg in the assay with Rattus norvegicus [6] worked out at 91%.
For the molecule `NCCc1cc(O)c(Cl)cc1O`, the inhibition in vivo at 486 µmol/kg in the assay with Rattus norvegicus [1] came out at 0%.
Still for that read-out and setting: then `N#Cc1cc(O)c(CCN)cc1O`, with 0%; and `NCCc1cc(O)c([N+](=O)[O-])cc1O`, with 0%.
For `NCCc1cc(O)c(Br)cc1O`, the inhibition in vivo at 243 µmol/kg in the assay on Rattus norvegicus [3] was 10%. Also, in the assay on Rattus norvegicus [7], the inhibition in vivo at 122 µmol/kg was found to be 0%.
For `NCCc1cc(O)c(C(=O)O)cc1O`, the inhibition in vivo at 486 µmol/kg with Rattus norvegicus [1] was 0%.

(Values after ChEMBL document CHEMBL1122635, “Synthesis and physicochemical and neurotoxicity studies of 1-(4-substituted-2,5-dihydroxyphenyl)-2-aminoethane analogues of 6-hydroxydopamine” (1984).)
